In ChEMBL document CHEMBL3259519, “Targeting triple-negative breast cancer cells with 6,7-bis(hydroxymethyl)-1H,3H-pyrrolo[1,2-c]thiazoles” (Eur J Med Chem, 2014):
One block for each molecule: values may come before it. Activity calls are given as the source filed them. No cut-off for these calls is given here.

Experiments:
HCC1806 [1] = test: Induction of DNA strand break in ER, PR, HER2-deficient human HCC1806 cells at IC50 after 48 hrs by alkaline comet assay; assay type: functional, cell-based
How it was run: (§1)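 5x10^5 cells got IC50 or 3x IC50 for 48 h (DMSO 0.1%); H2O2-treated cells served as positive control. Cells in 1% low-melt agarose went onto slides precoated with normal-melt agarose. Slides were lysed overnight in alkaline buffer (2.5 M NaCl, EDTA, Tris, DMSO, Triton X-100). Electrophoresis ran in 300 mM NaOH/1 mM EDTA (pH>13) at 25 V for 15 min. Slides were neutralized in Tris pH 7.4 and stained with 25 µg/mL ethidium bromide for fluorescence microscopy.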

MCF7 [2] = test: Induction of apoptosis in human MCF7 cells expressing ER and BRCA2 assessed as increase of late apoptotic/nectrotic cells at IC50 after 48 hrs by Annexin V/propidium iodide staining-based flow cytometry relative to control; assay type: functional, cell-based
How it was run: (§2)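 2x10^6 cells were attached overnight, then given IC50 for 48 h (DMSO 0.1%). PBS-washed cells were stained with Annexin V-FITC and PI in binding buffer for 15 min at 4 °C in the dark. Flow cytometry used 488 nm excitation. Cells were gated as viable, apoptotic, late apoptotic/necrotic or necrotic, reported as mean ± SD (n≥5).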

HCC1806 [3] = test: Induction of apoptosis in triple negative ER, PR, HER2-deficient human HCC1806 cells assessed as decrease of viable cells at IC50 after 48 hrs by Annexin V/propidium iodide staining-based flow cytometry relative to control; assay type: functional; how it was run: as §2
MCF7 [4] = test: Antiproliferative activity against human MCF7 cells expressing ER and BRCA2 assessed as growth inhibition after 96 hrs by MTT assay; assay type: functional, cell-based; conditions: MCF7, 96 h
How it was run: (§3)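 Cells were seeded at 2x10^4/well and left to attach overnight. Compounds in DMSO were diluted in medium and applied for 24, 48, 72 or 96 h. Cells were then PBS-washed and given 0.5 mg/mL MTT (pH 7.4) at 37 °C for 4 h. Formazan was dissolved in acid isopropanol. IC50 came from dose-response curves by exponential decay fitting (r2>0.9), with 95% CI.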

MCF7 [5] = test: Induction of apoptosis in human MCF7 cells expressing ER and BRCA2 assessed as decrease in viable cells at IC50 after 48 hrs by Annexin V/propidium iodide staining-based flow cytometry relative to control; assay type: functional; how it was run: as §2
HCC1806 [6] = test: Induction of DNA strand break in ER, PR, HER2-deficient human HCC1806 cells at 3 x IC50 after 48 hrs by alkaline comet assay; assay type: functional, cell-based; how it was run: as §1
HCC1806 [7] = test: Cell cycle arrest in ER, PR, HER2-deficient human HCC1806 cells as decrease in accumulation at G0/G1 phase at IC50 after 48 hrs by propidium staining-based FACS analysis; assay type: functional
How it was run: (§4)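 2x10^6 cells were attached overnight, then exposed to IC50 for 48 h (DMSO 0.1%). They were fixed in ice-cold 70% ethanol for 30 min in the dark, PBS-washed and stained with PI/RNase for 15 min at RT. Flow cytometry used 488 nm excitation and a 585/42 filter. Sub-G0, G0/G1, S and G2/M fractions were reported as mean ± SD (n≥5).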

HCC1806 [8] = test: Induction of apoptosis in triple negative ER, PR, HER2-deficient human HCC1806 cells assessed as increase of necrotic cells at IC50 after 48 hrs by Annexin V/propidium iodide staining-based flow cytometry relative to control; assay type: functional, cell-based; how it was run: as §2
HCC1806 [9] = test: Induction of apoptosis in triple negative ER, PR, HER2-deficient human HCC1806 cells assessed as reduction of long term cell survival at IC50 after 48 hrs by clonogenic assay relative to control
HCC1954 [10] = test: Antiproliferative activity against human HCC1954 cells expressing HER2 assessed as growth inhibition after 72 hrs by MTT assay; assay type: functional, cell-based; conditions: HCC1954, 72 h; how it was run: as §3
HCC1806 [11] = test: Induction of apoptosis in triple negative ER, PR, HER2-deficient human HCC1806 cells assessed as increase of late apoptotic/nectrotic cells at IC50 after 48 hrs by Annexin V/propidium iodide staining-based flow cytometry relative to control; assay type: functional, cell-based; how it was run: as §2
MCF7 [12] = test: Induction of apoptosis in human MCF7 cells expressing ER and BRCA2 assessed as increase of necrotic cells at IC50 after 48 hrs by Annexin V/propidium iodide staining-based flow cytometry relative to control; assay type: functional, cell-based; how it was run: as §2
HCC1806 [13] = test: Cytotoxicity against ER, PR, HER2-deficient human HCC1806 cells as reduction of survival factor at IC50 incubated for 48 hrs measured after 12 days by crystal violet staining-based clonogenic assay; assay type: functional
HCC1806 [14] = test: Antiproliferative activity against ER, PR, HER2-deficient human HCC1806 cells as growth inhibition after 96 hrs by MTT assay; assay type: functional, cell-based; conditions: HCC1806, 96 h; how it was run: as §3
MCF7 [15] = test: Antiproliferative activity against human MCF7 cells expressing ER and BRCA2 assessed as growth inhibition after 72 hrs by MTT assay; assay type: functional, cell-based; conditions: MCF7, 72 h; how it was run: as §3
MCF7 [16] = test: Induction of apoptosis in human MCF7 cells expressing ER and BRCA2 assessed as increase in p53 expression at IC50 after 48 hrs by Western blotting analysis relative to control; assay type: functional, cell-based
How it was run: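 Cells were treated with IC50 for 48 h and lysed on ice in RIPA with protease inhibitors, then sonicated and centrifuged. Protein was quantified by BCA and separated on 10% SDS-PAGE, then transferred and blocked with 4% BSA/TBS-T. Blots were probed overnight at 4 °C with anti-p53 (DO7) and actin, then anti-mouse secondary. ECF fluorescence was scanned and quantified.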

HCC1806 [17] = test: Cytotoxicity against ER, PR, HER2-deficient human HCC1806 cells as reduction of total protein content at IC50 incubated for 48 hrs by SRB assay relative to control; assay type: functional; parameters: scale not given: the % may be the effect or the level left
HCC1954 [18] = test: Antiproliferative activity against human HCC1954 cells expressing HER2 assessed as growth inhibition after 48 hrs by MTT assay; assay type: functional, cell-based; conditions: HCC1954, 48 h; how it was run: as §3
HCC1954 [19] = test: Antiproliferative activity against human HCC1954 cells expressing HER2 assessed as growth inhibition after 96 hrs by MTT assay; assay type: functional, cell-based; conditions: HCC1954, 96 h; how it was run: as §3
MCF7 [20] = test: Cell cycle arrest in human MCF7 cells expressing ER and BRCA2 assessed as increase in accumulation at S phase at IC50 after 48 hrs by propidium staining-based FACS analysis; assay type: functional; how it was run: as §4
MCF7 [21] = test: Induction of DNA strand break in human MCF7 cells expressing ER and BRCA2 at IC50 after 48 hrs by alkaline comet assay; assay type: functional, cell-based; how it was run: as §1
MCF7 [22] = test: Antiproliferative activity against human MCF7 cells expressing ER and BRCA2 assessed as growth inhibition after 48 hrs by MTT assay; assay type: functional, cell-based; conditions: MCF7, 48 h; how it was run: as §3
MCF7 [23] = test: Antiproliferative activity against human MCF7 cells expressing ER and BRCA2 assessed as growth inhibition after 24 hrs by MTT assay; assay type: functional, cell-based; conditions: MCF7, 24 h; how it was run: as §3
MCF7 [24] = test: Induction of apoptosis in human MCF7 cells expressing ER and BRCA2 assessed as early apoptotic cells at IC50 after 48 hrs by Annexin V/propidium iodide staining-based flow cytometry relative to control; assay type: functional, cell-based; how it was run: as §2
HCC1806 [25] = test: Cell cycle arrest in ER, PR, HER2-deficient human HCC1806 cells as accumulation at S phase at IC50 after 48 hrs by propidium staining-based FACS analysis; assay type: functional; how it was run: as §4
MCF7 [26] = test: Induction of apoptosis in human MCF7 cells expressing ER and BRCA2 assessed as increase in Bax/Bcl2 expression ratio at IC50 after 48 hrs by flow cytometry relative to control
MCF7 [27] = test: Cell cycle arrest in human MCF7 cells expressing ER and BRCA2 assessed as decrease in accumulation at G0/G1 phase at IC50 after 48 hrs by propidium staining-based FACS analysis; assay type: functional; how it was run: as §4
HCC1806 [28] = test: Induction of apoptosis in ER, PR, HER2-deficient human HCC1806 cells as increase in Bax/Bcl2 expression ratio at IC50 after 48 hrs by flow cytometry relative to control
HCC1806 [29] = test: Antiproliferative activity against ER, PR, HER2-deficient human HCC1806 cells as growth inhibition after 48 hrs by MTT assay; assay type: functional, cell-based; conditions: HCC1806, 48 h; how it was run: as §3
MCF7 [30] = test: Induction of DNA strand break in human MCF7 cells expressing ER and BRCA2 at 3 x IC50 after 48 hrs by alkaline comet assay; assay type: functional, cell-based; how it was run: as §1
MCF7 [31] = test: Cytotoxicity against human MCF7 cells expressing ER and BRCA2 assessed as reduction of total protein content at IC50 after 48 hrs by SRB assay relative to control; assay type: functional; parameters: scale not given: the % may be the effect or the level left
HCC1806 [32] = test: Antiproliferative activity against ER, PR, HER2-deficient human HCC1806 cells as growth inhibition after 24 hrs by MTT assay; assay type: functional, cell-based; conditions: HCC1806, 24 h; how it was run: as §3
HCC1954 [33] = test: Antiproliferative activity against human HCC1954 cells expressing HER2 assessed as growth inhibition after 24 hrs by MTT assay; assay type: functional, cell-based; conditions: HCC1954, 24 h; how it was run: as §3
MCF7 [34] = test: Cytotoxicity against human MCF7 cells expressing ER and BRCA2 assessed as reduction of survival factor at IC50 incubated for 48 hrs measured after 12 days by crystal violet staining-based clonogenic assay; assay type: functional, cell-based
MCF7 [35] = test: Cell cycle arrest in human MCF7 cells expressing ER and BRCA2 assessed as blockade at G2/M phase at IC50 after 48 hrs by propidium staining-based FACS analysis; assay type: functional; how it was run: as §4
HCC1806 [36] = test: Cell cycle arrest in ER, PR, HER2-deficient human HCC1806 cells as accumulation at pre-G0 phase phase at IC50 after 48 hrs by propidium staining-based FACS analysis; assay type: functional; how it was run: as §4
HCC1806 [37] = test: Antiproliferative activity against ER, PR, HER2-deficient human HCC1806 cells as growth inhibition after 72 hrs by MTT assay; assay type: functional, cell-based; conditions: HCC1806, 72 h; how it was run: as §3

IC50 (MCF7 [4]): 29.5 µM
IC50 (HCC1954 [10]): 46.6 µM
IC50 (HCC1806 [14]): 5.4 µM
IC50 (MCF7 [15]): 53.9 µM
IC50 (HCC1954 [18]): 65.6 µM
IC50 (HCC1954 [19]): 27.4 µM
IC50 (MCF7 [22]): 86.2 µM
IC50 (MCF7 [23]): > 100 µM
IC50 (HCC1806 [29]): 26.4 µM
IC50 (HCC1806 [32]): 80.3 µM
IC50 (HCC1954 [33]): > 100 µM
IC50 (HCC1806 [37]): 11.9 µM
Compound: Cc1c(CO)c(CO)c2n1[C@@H](c1ccc(O)cc1)SC2
Activity (HCC1806 [1]): Active
Activity (MCF7 [2]): Active
Activity (HCC1806 [3]): Active
Activity (MCF7 [5]): 21.4%
Activity (HCC1806 [6]): Active
Activity (HCC1806 [7]): Active
Activity (HCC1806 [8]): Active
Activity (HCC1806 [9]): 1.4%
Activity (HCC1806 [11]): Active
Activity (MCF7 [12]): Active
Activity (HCC1806 [13]): <2%
Activity (MCF7 [16]): Active
Activity (HCC1806 [17]): 50%
Activity (MCF7 [20]): Active
Activity (MCF7 [21]): Active
Activity (MCF7 [24]): Active
Activity (HCC1806 [25]): Active
Activity (MCF7 [26]): Active
Activity (MCF7 [27]): Active
Activity (HCC1806 [28]): Active
Activity (MCF7 [30]): Active
Activity (MCF7 [31]): 15.4%
Activity (MCF7 [34]): Active
Activity (MCF7 [35]): inactive
Activity (HCC1806 [36]): Active

IC50 (MCF7 [4]): 6.6 µM
IC50 (HCC1954 [10]): 56.1 µM
IC50 (HCC1806 [14]): 12.3 µM
IC50 (MCF7 [15]): 32.7 µM
IC50 (HCC1954 [18]): 84.4 µM
IC50 (HCC1954 [19]): 19.2 µM
IC50 (MCF7 [22]): 46.9 µM
IC50 (MCF7 [23]): > 100 µM
IC50 (HCC1806 [29]): 28 µM
IC50 (HCC1806 [32]): 89 µM
IC50 (HCC1954 [33]): > 100 µM
IC50 (HCC1806 [37]): 19.4 µM
Compound: COc1ccc([C@H]2SCc3c(CO)c(CO)c(C)n32)cc1
